Test results as given in ChEMBL document CHEMBL5058577, “EUbOPEN Chemogenomics Library 2 (Multiplex)” (2022).

System: Fibroblast
Assay: Multiplex assay against human fibroblast
Assay type: toxicity, cell-based
Method in brief: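 Cells were classed with CellPathfinder machine-learning gating, first as Hoechst high-intensity objects or normal cells, then (normal cells) as healthy, pyknosed or fragmented nuclei, and finally (pyknosed cells) as mitotic or apoptotic. Staining of live cells at seeding used Hoechst33342, BioTracker Green Microtubule Cytoskeleton Dye, MitoTracker Red and Annexin V Alexa Fluor 680, with imaging on a CQ1 microscope at 37°C and 5% CO2 after compound addition. Tubulin, mitochondrial-mass and membrane-permeability phenotypes are per cents of healthy-nucleus cells.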

[1] = 12 h, 1 µM, compound concentration 1 uM, replicate 1
[2] = 12 h, 1 µM, compound concentration 1 uM, replicate 2
[3] = 12 h, 10 µM, compound concentration 10 uM, replicate 1
[4] = 12 h, 10 µM, compound concentration 10 uM, replicate 2
[5] = 24 h, 1 µM, compound concentration 1 uM, replicate 1
[6] = 24 h, 1 µM, compound concentration 1 uM, replicate 2
[7] = 24 h, 10 µM, compound concentration 10 uM, replicate 1
[8] = 24 h, 10 µM, compound concentration 10 uM, replicate 2
[9] = 48 h, 1 µM, compound concentration 1 uM, replicate 1
[10] = 48 h, 1 µM, compound concentration 1 uM, replicate 2
[11] = 48 h, 10 µM, compound concentration 10 uM, replicate 1
[12] = 48 h, 10 µM, compound concentration 10 uM, replicate 2

O=c1nc2[nH]c3ccccc3nc-2c(=O)[nH]1 [ALLOXAZINE]
Population Apoptotic (%) [1]: 56%
Population Fragmented Nuclei (%) [1]: 16%
Population Healthy Nuclei (%) [1]: 67%
Population Hoechst High Intensity Objects (%) [1]: 5%
Population Membrane Permeable-Phenotype (%) [1]: 0%
Population Mitochondria Different-Phenotype (%) [1]: 2%
Population Mitotic Cells (%) [1]: 43%
Population Normal (%) [1]: 94%
Population Pyknosed Nuclei (%) [1]: 16%
Population Tubulin-Different-Phenotype (%) [1]: 23%
Total Cell Count [1]: 193
Population Apoptotic (%) [2]: 37%
Population Fragmented Nuclei (%) [2]: 26%
Population Healthy Nuclei (%) [2]: 50%
Population Hoechst High Intensity Objects (%) [2]: 3%
Population Membrane Permeable-Phenotype (%) [2]: 6%
Population Mitochondria Different-Phenotype (%) [2]: 3%
Population Mitotic Cells (%) [2]: 62%
Population Normal (%) [2]: 96%
Population Pyknosed Nuclei (%) [2]: 23%
Population Tubulin-Different-Phenotype (%) [2]: 33%
Total Cell Count [2]: 131
Population Apoptotic (%) [3]: 33%
Population Fragmented Nuclei (%) [3]: 23%
Population Healthy Nuclei (%) [3]: 60%
Population Hoechst High Intensity Objects (%) [3]: 4%
Population Membrane Permeable-Phenotype (%) [3]: 3%
Population Mitochondria Different-Phenotype (%) [3]: 5%
Population Mitotic Cells (%) [3]: 66%
Population Normal (%) [3]: 95%
Population Pyknosed Nuclei (%) [3]: 15%
Population Tubulin-Different-Phenotype (%) [3]: 23%
Total Cell Count [3]: 158
Population Apoptotic (%) [4]: 41%
Population Fragmented Nuclei (%) [4]: 41%
Population Healthy Nuclei (%) [4]: 38%
Population Hoechst High Intensity Objects (%) [4]: 1%
Population Mitochondria Different-Phenotype (%) [4]: 15%
Population Mitotic Cells (%) [4]: 58%
Population Normal (%) [4]: 98%
Population Pyknosed Nuclei (%) [4]: 20%
Population Tubulin-Different-Phenotype (%) [4]: 57%
Total Cell Count [4]: 86
Population Apoptotic (%) [5]: 52%
Population Fragmented Nuclei (%) [5]: 17%
Population Healthy Nuclei (%) [5]: 69%
Population Hoechst High Intensity Objects (%) [5]: 3%
Population Membrane Permeable-Phenotype (%) [5]: 0%
Population Mitochondria Different-Phenotype (%) [5]: 2%
Population Mitotic Cells (%) [5]: 47%
Population Normal (%) [5]: 96%
Population Pyknosed Nuclei (%) [5]: 12%
Population Tubulin-Different-Phenotype (%) [5]: 21%
Total Cell Count [5]: 190
Population Apoptotic (%) [6]: 36%
Population Fragmented Nuclei (%) [6]: 31%
Population Healthy Nuclei (%) [6]: 41%
Population Hoechst High Intensity Objects (%) [6]: 4%
Population Membrane Permeable-Phenotype (%) [6]: 2%
Population Mitochondria Different-Phenotype (%) [6]: 0%
Population Mitotic Cells (%) [6]: 63%
Population Normal (%) [6]: 95%
Population Pyknosed Nuclei (%) [6]: 27%
Population Tubulin-Different-Phenotype (%) [6]: 31%
Total Cell Count [6]: 114
Population Apoptotic (%) [7]: 47%
Population Fragmented Nuclei (%) [7]: 19%
Population Healthy Nuclei (%) [7]: 64%
Population Hoechst High Intensity Objects (%) [7]: 3%
Population Membrane Permeable-Phenotype (%) [7]: 0%
Population Mitochondria Different-Phenotype (%) [7]: 2%
Population Mitotic Cells (%) [7]: 52%
Population Normal (%) [7]: 96%
Population Pyknosed Nuclei (%) [7]: 15%
Population Tubulin-Different-Phenotype (%) [7]: 22%
Total Cell Count [7]: 153
Population Apoptotic (%) [8]: 64%
Population Fragmented Nuclei (%) [8]: 45%
Population Healthy Nuclei (%) [8]: 32%
Population Mitochondria Different-Phenotype (%) [8]: 7%
Population Mitotic Cells (%) [8]: 35%
Population Pyknosed Nuclei (%) [8]: 21%
Population Tubulin-Different-Phenotype (%) [8]: 50%
Total Cell Count [8]: 82
Population Apoptotic (%) [9]: 71%
Population Fragmented Nuclei (%) [9]: 14%
Population Healthy Nuclei (%) [9]: 72%
Population Hoechst High Intensity Objects (%) [9]: 9%
Population Membrane Permeable-Phenotype (%) [9]: 0%
Population Mitochondria Different-Phenotype (%) [9]: 1%
Population Mitotic Cells (%) [9]: 28%
Population Normal (%) [9]: 90%
Population Pyknosed Nuclei (%) [9]: 13%
Population Tubulin-Different-Phenotype (%) [9]: 23%
Total Cell Count [9]: 178
Population Apoptotic (%) [10]: 39%
Population Fragmented Nuclei (%) [10]: 30%
Population Healthy Nuclei (%) [10]: 48%
Population Hoechst High Intensity Objects (%) [10]: 3%
Population Membrane Permeable-Phenotype (%) [10]: 9%
Population Mitotic Cells (%) [10]: 60%
Population Normal (%) [10]: 96%
Population Pyknosed Nuclei (%) [10]: 20%
Population Tubulin-Different-Phenotype (%) [10]: 56%
Total Cell Count [10]: 114
Population Apoptotic (%) [11]: 55%
Population Fragmented Nuclei (%) [11]: 26%
Population Healthy Nuclei (%) [11]: 61%
Population Hoechst High Intensity Objects (%) [11]: 6%
Population Membrane Permeable-Phenotype (%) [11]: 2%
Population Mitochondria Different-Phenotype (%) [11]: 3%
Population Mitotic Cells (%) [11]: 44%
Population Normal (%) [11]: 93%
Population Pyknosed Nuclei (%) [11]: 11%
Population Tubulin-Different-Phenotype (%) [11]: 29%
Total Cell Count [11]: 164
Population Apoptotic (%) [12]: 45%
Population Fragmented Nuclei (%) [12]: 49%
Population Healthy Nuclei (%) [12]: 36%
Population Hoechst High Intensity Objects (%) [12]: 2%
Population Membrane Permeable-Phenotype (%) [12]: 3%
Population Mitochondria Different-Phenotype (%) [12]: 17%
Population Mitotic Cells (%) [12]: 54%
Population Normal (%) [12]: 97%
Population Pyknosed Nuclei (%) [12]: 13%
Population Tubulin-Different-Phenotype (%) [12]: 51%
Total Cell Count [12]: 81

CCCCC[C@H](O)/C=C/[C@H]1[C@H](O)CC(=O)[C@@H]1CCCCCCC(=O)O [ALPROSTADIL]
Population Apoptotic (%) [1]: 61%
Population Fragmented Nuclei (%) [1]: 16%
Population Healthy Nuclei (%) [1]: 71%
Population Hoechst High Intensity Objects (%) [1]: 0%
Population Membrane Permeable-Phenotype (%) [1]: 0%
Population Mitochondria Different-Phenotype (%) [1]: 1%
Population Mitotic Cells (%) [1]: 38%
Population Normal (%) [1]: 99%
Population Pyknosed Nuclei (%) [1]: 12%
Population Tubulin-Different-Phenotype (%) [1]: 12%
Total Cell Count [1]: 150
Population Apoptotic (%) [2]: 43%
Population Fragmented Nuclei (%) [2]: 23%
Population Healthy Nuclei (%) [2]: 57%
Population Hoechst High Intensity Objects (%) [2]: 4%
Population Membrane Permeable-Phenotype (%) [2]: 10%
Population Mitochondria Different-Phenotype (%) [2]: 2%
Population Mitotic Cells (%) [2]: 56%
Population Normal (%) [2]: 95%
Population Pyknosed Nuclei (%) [2]: 18%
Population Tubulin-Different-Phenotype (%) [2]: 38%
Total Cell Count [2]: 169
Population Apoptotic (%) [3]: 36%
Population Fragmented Nuclei (%) [3]: 7%
Population Healthy Nuclei (%) [3]: 75%
Population Hoechst High Intensity Objects (%) [3]: 5%
Population Membrane Permeable-Phenotype (%) [3]: 2%
Population Mitochondria Different-Phenotype (%) [3]: 4%
Population Mitotic Cells (%) [3]: 63%
Population Normal (%) [3]: 94%
Population Pyknosed Nuclei (%) [3]: 17%
Population Tubulin-Different-Phenotype (%) [3]: 26%
Total Cell Count [3]: 136
Population Apoptotic (%) [4]: 34%
Population Fragmented Nuclei (%) [4]: 25%
Population Healthy Nuclei (%) [4]: 43%
Population Hoechst High Intensity Objects (%) [4]: 16%
Population Membrane Permeable-Phenotype (%) [4]: 11%
Population Mitochondria Different-Phenotype (%) [4]: 1%
Population Mitotic Cells (%) [4]: 65%
Population Normal (%) [4]: 83%
Population Pyknosed Nuclei (%) [4]: 31%
Population Tubulin-Different-Phenotype (%) [4]: 45%
Total Cell Count [4]: 146
Population Apoptotic (%) [5]: 25%
Population Fragmented Nuclei (%) [5]: 15%
Population Healthy Nuclei (%) [5]: 73%
Population Hoechst High Intensity Objects (%) [5]: 0%
Population Membrane Permeable-Phenotype (%) [5]: 0%
Population Mitochondria Different-Phenotype (%) [5]: 1%
Population Mitotic Cells (%) [5]: 75%
Population Normal (%) [5]: 99%
Population Pyknosed Nuclei (%) [5]: 10%
Population Tubulin-Different-Phenotype (%) [5]: 15%
Total Cell Count [5]: 147
Population Apoptotic (%) [6]: 43%
Population Fragmented Nuclei (%) [6]: 22%
Population Healthy Nuclei (%) [6]: 53%
Population Hoechst High Intensity Objects (%) [6]: 2%
Population Membrane Permeable-Phenotype (%) [6]: 8%
Population Mitochondria Different-Phenotype (%) [6]: 8%
Population Mitotic Cells (%) [6]: 56%
Population Normal (%) [6]: 97%
Population Pyknosed Nuclei (%) [6]: 24%
Population Tubulin-Different-Phenotype (%) [6]: 40%
Total Cell Count [6]: 165
Population Apoptotic (%) [7]: 63%
Population Fragmented Nuclei (%) [7]: 14%
Population Healthy Nuclei (%) [7]: 69%
Population Hoechst High Intensity Objects (%) [7]: 2%
Population Membrane Permeable-Phenotype (%) [7]: 0%
Population Mitochondria Different-Phenotype (%) [7]: 2%
Population Mitotic Cells (%) [7]: 36%
Population Normal (%) [7]: 97%
Population Pyknosed Nuclei (%) [7]: 15%
Population Tubulin-Different-Phenotype (%) [7]: 19%
Total Cell Count [7]: 147
Population Apoptotic (%) [8]: 30%
Population Fragmented Nuclei (%) [8]: 27%
Population Healthy Nuclei (%) [8]: 45%
Population Hoechst High Intensity Objects (%) [8]: 13%
Population Membrane Permeable-Phenotype (%) [8]: 16%
Population Mitochondria Different-Phenotype (%) [8]: 3%
Population Mitotic Cells (%) [8]: 69%
Population Normal (%) [8]: 86%
Population Pyknosed Nuclei (%) [8]: 26%
Population Tubulin-Different-Phenotype (%) [8]: 59%
Total Cell Count [8]: 157
Population Apoptotic (%) [9]: 32%
Population Fragmented Nuclei (%) [9]: 18%
Population Healthy Nuclei (%) [9]: 62%
Population Hoechst High Intensity Objects (%) [9]: 1%
Population Membrane Permeable-Phenotype (%) [9]: 1%
Population Mitochondria Different-Phenotype (%) [9]: 4%
Population Mitotic Cells (%) [9]: 67%
Population Normal (%) [9]: 98%
Population Pyknosed Nuclei (%) [9]: 18%
Population Tubulin-Different-Phenotype (%) [9]: 30%
Total Cell Count [9]: 152
Population Apoptotic (%) [10]: 55%
Population Fragmented Nuclei (%) [10]: 26%
Population Healthy Nuclei (%) [10]: 51%
Population Hoechst High Intensity Objects (%) [10]: 3%
Population Membrane Permeable-Phenotype (%) [10]: 6%
Population Mitochondria Different-Phenotype (%) [10]: 8%
Population Mitotic Cells (%) [10]: 44%
Population Normal (%) [10]: 96%
Population Pyknosed Nuclei (%) [10]: 21%
Population Tubulin-Different-Phenotype (%) [10]: 44%
Total Cell Count [10]: 162
Population Apoptotic (%) [11]: 62%
Population Fragmented Nuclei (%) [11]: 11%
Population Healthy Nuclei (%) [11]: 62%
Population Hoechst High Intensity Objects (%) [11]: 2%
Population Membrane Permeable-Phenotype (%) [11]: 1%
Population Mitochondria Different-Phenotype (%) [11]: 7%
Population Mitotic Cells (%) [11]: 37%
Population Normal (%) [11]: 97%
Population Pyknosed Nuclei (%) [11]: 26%
Population Tubulin-Different-Phenotype (%) [11]: 34%
Total Cell Count [11]: 144
Population Apoptotic (%) [12]: 48%
Population Fragmented Nuclei (%) [12]: 33%
Population Healthy Nuclei (%) [12]: 44%
Population Hoechst High Intensity Objects (%) [12]: 16%
Population Membrane Permeable-Phenotype (%) [12]: 13%
Population Mitotic Cells (%) [12]: 51%
Population Normal (%) [12]: 83%
Population Pyknosed Nuclei (%) [12]: 22%
Population Tubulin-Different-Phenotype (%) [12]: 60%
